Data: ChEMBL document CHEMBL5247575 (J Med Chem, 2018)

tested on: Klebsiella pneumoniae; assay: Synergistic antibacterial activity against Klebsiella pneumoniae 1108/1989 producing KPC-3 assessed as cefepime MIC at 4 ug/ml by broth microdilution method; format: functional; settings: dose 4 µg/ml
Summary of the method: (§1)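 Broth microdilution per CLSI guidelines, using custom frozen panels. […] Each partner drug was also tested alone. MICs were run in triplicate and the modal value is reported.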

Structure (SMILES)	MIC
N#C[C@@H]1CC[C@@H]2CN1C(=O)N2OS(=O)(=O)[O-].[Na+]	0.25 µg/mL

tested on: Acinetobacter baumannii; assay: Synergistic antibacterial activity against ADC deleted Acinetobacter baumannii assessed as cefepime MIC at 4 ug/ml by broth microdilution method; format: functional; settings: dose 4 µg/ml

Structure (SMILES)	MIC
N#C[C@@H]1CC[C@@H]2CN1C(=O)N2OS(=O)(=O)[O-].[Na+]	0.5 µg/mL

tested on: Klebsiella pneumoniae; assay: Synergistic antibacterial activity against Klebsiella pneumoniae 729/1679 producing KPC-3 assessed as cefepime MIC at 4 ug/ml by broth microdilution method; format: functional; settings: dose 4 µg/ml; summary of the method: as §1

Structure (SMILES)	MIC
N#C[C@@H]1CC[C@@H]2CN1C(=O)N2OS(=O)(=O)[O-].[Na+]	0.5 µg/mL

tested on: Acinetobacter baumannii; assay: Synergistic antibacterial activity against Acinetobacter baumannii PR440 producing OXA-23/24/40 assessed as meropenem MIC at 4 ug/ml by broth microdilution method; format: functional; settings: dose 4 µg/ml

Structure (SMILES)	MIC
N#C[C@@H]1CC[C@@H]2CN1C(=O)N2OS(=O)(=O)[O-].[Na+]	4 µg/mL

tested on: Klebsiella pneumoniae; assay: Synergistic antibacterial activity against Klebsiella pneumoniae 440/1360 producing KPC-2 assessed as meropenem MIC at 8 ug/ml by broth microdilution method; format: functional; settings: dose 8 µg/ml; summary of the method: as §1

Structure (SMILES)	MIC
N#C[C@@H]1CC[C@@H]2CN1C(=O)N2OS(=O)(=O)[O-].[Na+]	≤ 0.12 µg/mL

tested on: Pseudomonas aeruginosa; assay: Synergistic antibacterial activity against Pseudomonas aeruginosa 795 assessed as cefepime MIC at 8 ug/ml by broth microdilution method; format: functional; settings: dose 8 µg/ml

Structure (SMILES)	MIC
N#C[C@@H]1CC[C@@H]2CN1C(=O)N2OS(=O)(=O)[O-].[Na+]	> 16 µg/mL

tested on: Klebsiella pneumoniae; assay: Synergistic antibacterial activity against Klebsiella pneumoniae 935/1884 producing KPC-3 assessed as cefepime MIC at 8 ug/ml by broth microdilution method; format: functional; settings: dose 8 µg/ml

Structure (SMILES)	MIC
N#C[C@@H]1CC[C@@H]2CN1C(=O)N2OS(=O)(=O)[O-].[Na+]	≤ 0.12 µg/mL

tested on: Klebsiella pneumoniae; assay: Synergistic antibacterial activity against Klebsiella pneumoniae 1108/1989 producing KPC-3 assessed as meropenem MIC at 8 ug/ml by broth microdilution method; format: functional; settings: dose 8 µg/ml; summary of the method: as §1

Structure (SMILES)	MIC
N#C[C@@H]1CC[C@@H]2CN1C(=O)N2OS(=O)(=O)[O-].[Na+]	≤ 0.12 µg/mL

tested on: Pseudomonas aeruginosa; assay: Antibacterial activity against Pseudomonas aeruginosa 839 by broth microdilution method; format: functional; settings: not given

Structure (SMILES)	MIC
N#C[C@@H]1CC[C@@H]2CN1C(=O)N2OS(=O)(=O)[O-].[Na+]	> 16 µg/mL

tested on: Acinetobacter baumannii; assay: Synergistic antibacterial activity against ADC deleted Acinetobacter baumannii transfected with pWH1266 OXA-23 assessed as meropenem MIC at 4 ug/ml by broth microdilution method; format: functional; settings: dose 4 µg/ml

Structure (SMILES)	MIC
N#C[C@@H]1CC[C@@H]2CN1C(=O)N2OS(=O)(=O)[O-].[Na+]	16 µg/mL

tested on: Escherichia coli; assay: Synergistic antibacterial activity against Escherichia coli DH10B transfected with pBC SK (-) PDC-3 assessed as meropenem MIC at 4 ug/ml by broth microdilution method; format: functional; settings: dose 4 µg/ml; summary of the method: as §1

Structure (SMILES)	MIC
N#C[C@@H]1CC[C@@H]2CN1C(=O)N2OS(=O)(=O)[O-].[Na+]	≤ 0.12 µg/mL

tested on: Acinetobacter baumannii; assay: Synergistic antibacterial activity against Acinetobacter baumannii PR476 producing OXA-24/40 assessed as meropenem MIC at 4 ug/ml by broth microdilution method; format: functional; settings: dose 4 µg/ml

Structure (SMILES)	MIC
N#C[C@@H]1CC[C@@H]2CN1C(=O)N2OS(=O)(=O)[O-].[Na+]	0.25 µg/mL

tested on: Pseudomonas aeruginosa; assay: Synergistic antibacterial activity against Pseudomonas aeruginosa CL232 assessed as cefepime MIC at 4 ug/ml by broth microdilution method; format: functional; settings: dose 4 µg/ml

Structure (SMILES)	MIC
N#C[C@@H]1CC[C@@H]2CN1C(=O)N2OS(=O)(=O)[O-].[Na+]	> 16 µg/mL

tested on: Bacteria; assay: Inhibition of bacteria PDC-3 assessed as second order rate constant K2/K using nitrocefin as substrate; settings: not given

Structure (SMILES)	K
N#C[C@@H]1CC[C@@H]2CN1C(=O)N2OS(=O)(=O)[O-].[Na+]	2.3 10^4/M/s

tested on: Acinetobacter baumannii; assay: Synergistic antibacterial activity against Acinetobacter baumannii PR474 producing OXA-23/24/40 assessed as meropenem MIC at 8 ug/ml by broth microdilution method; format: functional; settings: dose 8 µg/ml

Structure (SMILES)	MIC
N#C[C@@H]1CC[C@@H]2CN1C(=O)N2OS(=O)(=O)[O-].[Na+]	16 µg/mL

tested on: Klebsiella pneumoniae; assay: Synergistic antibacterial activity against Klebsiella pneumoniae 776/1742 producing KPC-2 assessed as meropenem MIC at 4 ug/ml by broth microdilution method; format: functional; settings: dose 4 µg/ml

Structure (SMILES)	MIC
N#C[C@@H]1CC[C@@H]2CN1C(=O)N2OS(=O)(=O)[O-].[Na+]	0.5 µg/mL

tested on: Escherichia coli; assay: Antibacterial activity against Escherichia coli DH10B by broth microdilution method; format: functional; settings: not given

Structure (SMILES)	MIC
N#C[C@@H]1CC[C@@H]2CN1C(=O)N2OS(=O)(=O)[O-].[Na+]	> 16 µg/mL

tested on: Pseudomonas aeruginosa; assay: Synergistic antibacterial activity against Pseudomonas aeruginosa 839 assessed as meropenem MIC at 8 ug/ml by broth microdilution method; format: functional; settings: dose 8 µg/ml

Structure (SMILES)	MIC
N#C[C@@H]1CC[C@@H]2CN1C(=O)N2OS(=O)(=O)[O-].[Na+]	1 µg/mL

tested on: Klebsiella pneumoniae; assay: Synergistic antibacterial activity against Klebsiella pneumoniae CAV 1543 producing OXA-48 assessed as cefepime MIC at 4 ug/ml by broth microdilution method; format: functional; settings: dose 4 µg/ml

Structure (SMILES)	MIC
N#C[C@@H]1CC[C@@H]2CN1C(=O)N2OS(=O)(=O)[O-].[Na+]	0.25 µg/mL

tested on: Klebsiella pneumoniae; assay: Synergistic antibacterial activity against Klebsiella pneumoniae jefferson 1775 producing OXA-48 assessed as cefepime MIC at 8 ug/ml by broth microdilution method; format: functional; settings: dose 8 µg/ml

Structure (SMILES)	MIC
N#C[C@@H]1CC[C@@H]2CN1C(=O)N2OS(=O)(=O)[O-].[Na+]	≤ 0.12 µg/mL

tested on: Acinetobacter baumannii; assay: Synergistic antibacterial activity against Acinetobacter baumannii PR474 producing OXA-23/24/40 assessed as cefepime MIC at 4 ug/ml by broth microdilution method; format: functional; settings: dose 4 µg/ml

Structure (SMILES)	MIC
N#C[C@@H]1CC[C@@H]2CN1C(=O)N2OS(=O)(=O)[O-].[Na+]	8 µg/mL

tested on: Klebsiella pneumoniae; assay: Synergistic antibacterial activity against Klebsiella pneumoniae 440/1360 producing KPC-2 assessed as meropenem MIC at 4 ug/ml by broth microdilution method; format: functional; settings: dose 4 µg/ml; summary of the method: as §1

Structure (SMILES)	MIC
N#C[C@@H]1CC[C@@H]2CN1C(=O)N2OS(=O)(=O)[O-].[Na+]	≤ 0.12 µg/mL

tested on: Acinetobacter baumannii; assay: Synergistic antibacterial activity against Acinetobacter baumannii PR448 producing OXA-23 assessed as cefepime MIC at 8 ug/ml by broth microdilution method; format: functional; settings: dose 8 µg/ml
Summary of the method: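 Broth microdilution per CLSI guidelines in frozen panels. Test compound held at fixed 8 mg/L while the partner β-lactam concentration was increased. Run in triplicate; modal MIC reported.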

Structure (SMILES)	MIC
N#C[C@@H]1CC[C@@H]2CN1C(=O)N2OS(=O)(=O)[O-].[Na+]	4 µg/mL

tested on: Klebsiella pneumoniae; assay: Synergistic antibacterial activity against Klebsiella pneumoniae 901/1860 producing KPC-3 assessed as cefepime MIC at 4 ug/ml by broth microdilution method; format: functional; settings: dose 4 µg/ml

Structure (SMILES)	MIC
N#C[C@@H]1CC[C@@H]2CN1C(=O)N2OS(=O)(=O)[O-].[Na+]	≤ 0.12 µg/mL

tested on: Klebsiella pneumoniae; assay: Synergistic antibacterial activity against Klebsiella pneumoniae 1315/2198 producing KPC-3 assessed as meropenem MIC at 8 ug/ml by broth microdilution method; format: functional; settings: dose 8 µg/ml; summary of the method: as §1

Structure (SMILES)	MIC
N#C[C@@H]1CC[C@@H]2CN1C(=O)N2OS(=O)(=O)[O-].[Na+]	≤ 0.12 µg/mL

tested on: Klebsiella pneumoniae; assay: Synergistic antibacterial activity against Klebsiella pneumoniae NY BS producing OXA-232 assessed as meropenem MIC at 8 ug/ml by broth microdilution method; format: functional; settings: dose 8 µg/ml

Structure (SMILES)	MIC
N#C[C@@H]1CC[C@@H]2CN1C(=O)N2OS(=O)(=O)[O-].[Na+]	≤ 0.12 µg/mL

tested on: Pseudomonas aeruginosa; assay: Synergistic antibacterial activity against Pseudomonas aeruginosa 715 assessed as cefepime MIC at 4 ug/ml by broth microdilution method; format: functional; settings: dose 4 µg/ml

Structure (SMILES)	MIC
N#C[C@@H]1CC[C@@H]2CN1C(=O)N2OS(=O)(=O)[O-].[Na+]	16 µg/mL

tested on: Klebsiella pneumoniae; assay: Synergistic antibacterial activity against Klebsiella pneumoniae 1354/2241 producing KPC-3 assessed as cefepime MIC at 4 ug/ml by broth microdilution method; format: functional; settings: dose 4 µg/ml; summary of the method: as §1

Structure (SMILES)	MIC
N#C[C@@H]1CC[C@@H]2CN1C(=O)N2OS(=O)(=O)[O-].[Na+]	≤ 0.12 µg/mL

tested on: Klebsiella pneumoniae; assay: Synergistic antibacterial activity against Klebsiella pneumoniae 11978 producing OXA-48 assessed as cefepime MIC at 8 ug/ml by broth microdilution method; format: functional; settings: dose 8 µg/ml; summary of the method: as §1

Structure (SMILES)	MIC
N#C[C@@H]1CC[C@@H]2CN1C(=O)N2OS(=O)(=O)[O-].[Na+]	0.5 µg/mL

tested on: Escherichia coli; assay: Synergistic antibacterial activity against Escherichia coli DH10B transfected with pBC SK (-) KPC-2 assessed as cefepime MIC at 8 ug/ml by broth microdilution method; format: functional; settings: dose 8 µg/ml

Structure (SMILES)	MIC
N#C[C@@H]1CC[C@@H]2CN1C(=O)N2OS(=O)(=O)[O-].[Na+]	≤ 0.12 µg/mL

tested on: Bacteria; assay: Inhibition of bacteria OXA-48 assessed as second order rate constant K2/K using nitrocefin as substrate; settings: not given

Structure (SMILES)	K
N#C[C@@H]1CC[C@@H]2CN1C(=O)N2OS(=O)(=O)[O-].[Na+]	6.4 10^5/M/s

tested on: Acinetobacter baumannii; assay: Synergistic antibacterial activity against ADC deleted Acinetobacter baumannii transfected with pWH1266 producing OXA-24/40 assessed as meropenem MIC at 8 ug/ml by broth microdilution method; format: functional; settings: dose 8 µg/ml

Structure (SMILES)	MIC
N#C[C@@H]1CC[C@@H]2CN1C(=O)N2OS(=O)(=O)[O-].[Na+]	> 16 µg/mL

tested on: Pseudomonas aeruginosa; assay: Synergistic antibacterial activity against Pseudomonas aeruginosa 795 assessed as meropenem MIC at 8 ug/ml by broth microdilution method; format: functional; settings: dose 8 µg/ml

Structure (SMILES)	MIC
N#C[C@@H]1CC[C@@H]2CN1C(=O)N2OS(=O)(=O)[O-].[Na+]	16 µg/mL

tested on: Acinetobacter baumannii; assay: Synergistic antibacterial activity against Acinetobacter baumannii PR363 producing OXA-23 assessed as meropenem MIC at 8 ug/ml by broth microdilution method; format: functional; settings: dose 8 µg/ml

Structure (SMILES)	MIC
N#C[C@@H]1CC[C@@H]2CN1C(=O)N2OS(=O)(=O)[O-].[Na+]	2 µg/mL

tested on: Klebsiella pneumoniae; assay: Synergistic antibacterial activity against Klebsiella pneumoniae 1398/2291 producing KPC-3 assessed as cefepime MIC at 4 ug/ml by broth microdilution method; format: functional; settings: dose 4 µg/ml; summary of the method: as §1

Structure (SMILES)	MIC
N#C[C@@H]1CC[C@@H]2CN1C(=O)N2OS(=O)(=O)[O-].[Na+]	≤ 0.12 µg/mL

tested on: Acinetobacter baumannii; assay: Synergistic antibacterial activity against Acinetobacter baumannii PR319 producing OXA-23/24/40 assessed as meropenem MIC at 4 ug/ml by broth microdilution method; format: functional; settings: dose 4 µg/ml

Structure (SMILES)	MIC
N#C[C@@H]1CC[C@@H]2CN1C(=O)N2OS(=O)(=O)[O-].[Na+]	16 µg/mL

tested on: Acinetobacter baumannii; assay: Synergistic antibacterial activity against ADC deleted Acinetobacter baumannii transfected with pWH1266 producing OXA-24/40 assessed as cefepime MIC at 4 ug/ml by broth microdilution method; format: functional; settings: dose 4 µg/ml

Structure (SMILES)	MIC
N#C[C@@H]1CC[C@@H]2CN1C(=O)N2OS(=O)(=O)[O-].[Na+]	16 µg/mL

tested on: Klebsiella pneumoniae; assay: Synergistic antibacterial activity against Klebsiella pneumoniae 440/1360 producing KPC-2 assessed as cefepime MIC at 4 ug/ml by broth microdilution method; format: functional; settings: dose 4 µg/ml; summary of the method: as §1

Structure (SMILES)	MIC
N#C[C@@H]1CC[C@@H]2CN1C(=O)N2OS(=O)(=O)[O-].[Na+]	0.5 µg/mL
